Screening data deposited in PubChem by Johns Hopkins Ion Channel Center.
hERG protect: compounds protecting human hERG from proarrhythmic drug block. 310,000 tested, 0.51% active. Q12809. CHO-hERG, FluxOR thallium flux, dofetilide IC70 present. AID 1511. activation (rescue from dofetilide block), less the hit threshold, % at 10 µM;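 active means activation above the mean of controls blocked by dofetilide plus 5 SD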;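 further: thallium influx through hERG after potassium depolarization seen as dye fluorescence rise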
KCNQ1 pot: potentiates or activates the human KCNQ1 potassium channel | P51787 | CHO-K1 KCNQ1, thallium flux FluxOR fluorescence; active compounds read high | B-score at 10 µM | 310,000 tested, 0.35% active | AID 2648;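 active means fluorescence ratio B-score, a plate-corrected score, at least three library SD, with initial intensity B-score within 5 SD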
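Schedule – 37 °C overnight plating, 90-min dark dye load, 20-min compound pretreatment · System – stable KCNQ1 CHO-K1 line · Probe or stimulus – thallium- and potassium-containing depolarizing buffer · Measured by – kinetic FluxOR fluorescence, 10 s baseline plus 110 s post-stimulus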
KCNK9 block: blocks the human KCNK9 two-pore domain potassium channel; Q9NPC2; HEK293 KCNK9, FluxOR thallium flux fluorescence; active compounds read low; B-score at 10 µM; 310,000 tested, 1.2% active; AID 488922;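 active means ratio B-score over 3 SD below the library mean, with starting fluorescence within 5 SD of its mean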;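 further: negative B-score means less thallium flux so channel inhibition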
KCNK3 block: human KCNK3 channel inhibition, primary screen; O14649; CHO-KCNK3 thallium flux, FluxOR fluorescence; active compounds read low; B-score at 10 µM; 340,000 tested, 0.84% active;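 active means B-score under library mean minus 4 SD, starting fluorescence ratio at most library mean plus 5 SD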;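 further: more negative B-score means stronger inhibition of thallium flux through KCNK3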
Target sequence (O14649 whole entry, looked up): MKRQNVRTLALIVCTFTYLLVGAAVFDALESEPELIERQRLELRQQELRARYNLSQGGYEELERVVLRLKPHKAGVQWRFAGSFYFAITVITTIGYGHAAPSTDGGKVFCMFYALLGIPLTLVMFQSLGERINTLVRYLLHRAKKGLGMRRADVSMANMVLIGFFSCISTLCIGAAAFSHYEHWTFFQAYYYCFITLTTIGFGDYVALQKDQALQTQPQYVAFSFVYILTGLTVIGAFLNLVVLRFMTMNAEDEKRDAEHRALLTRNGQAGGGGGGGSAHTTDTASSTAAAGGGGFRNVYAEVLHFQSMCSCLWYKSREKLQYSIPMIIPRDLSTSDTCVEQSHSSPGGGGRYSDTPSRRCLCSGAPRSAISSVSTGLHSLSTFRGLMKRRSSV
KCNQ1 inh: blocks the human KCNQ1 potassium channel | AID 2642 | 310,000 tested, 1.3% active | CHO-K1 KCNQ1, FluxOR thallium flux fluorescence; active compounds read high | B-score at 10 µM;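 active means compounds whose thallium flux B-score, printed positive for inhibition, exceeds three library SD while starting fluorescence stays within three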;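 further: channel opened by potassium depolarization with thallium stimulus after 20 min compound exposure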
KCNK9 block conf: confirmation of human KCNK9 potassium channel inhibitors | 4,900 tested, 43% active | inhibition, % at 10 µM | AID 492992 | shares compounds with KCNK9 block | HEK293 KCNK9 cells, FluxOR thallium flux fluorescence;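 active means thallium signal inhibited by more than 5 SD of the compound-free buffer control wells, on both duplicate plates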
Kir2-1 spec: tests whether KCNK9 modulators also affect mouse Kir2.1. 4,900 tested, 4% active. AID 492993. shares compounds with KCNK9 block. Kir2.1 cells, FluxOR thallium flux fluorescence. inhibition, % at 10 µM;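 active means thallium signal drop more than 5 SD beyond the mean of the no-compound control wells, seen in both duplicate plates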;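 further: signal is fluorescence rise after thallium addition divided by baseline fluorescence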
KCNK9 uninduced: second check of KCNK9 modulator effects in non-induced HEK293 cells; inhibition, % at 10 µM; shares compounds with KCNK9 block; 4,900 tested, 40% active; FluxOR thallium flux;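 active means thallium signal drop beyond 5 SD of the untreated control mean, on both duplicate plates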
Hits are given with their value. Shown are actives, neighbours in structure and some others; about 3.1% of the full set was active somewhere.

For Cc1cccc(N2CCN(C(=S)c3ccc(-c4ccccc4[N+](=O)[O-])o3)CC2)c1 the results were hERG protect inactive, KCNQ1 pot inactive, KCNK9 block inactive, KCNK3 block inactive, KCNQ1 inh inactive, KCNK9 block conf inactive, Kir2-1 spec inactive and KCNK9 uninduced inactive.
O=S(=O)(c1cccc(Cl)c1Cl)N1CCCCC1 was read as hERG protect inactive, KCNQ1 pot inactive, KCNK9 block inactive, KCNK3 block inactive and KCNQ1 inh inactive.
Screening Cc1cccc(Oc2ccc(S(=O)(=O)N3CCCCC3)cc2N)c1 returned hERG protect inactive, KCNQ1 pot inactive, KCNK9 block -10, KCNK3 block inactive, KCNQ1 inh inactive, KCNK9 block conf 50%, Kir2-1 spec inactive and KCNK9 uninduced 31%.
Screening CN(CCO)c1nc(N)c(C#N)c(CC#N)c1C#N returned hERG protect inactive, KCNQ1 pot inactive, KCNK9 block inactive, KCNK3 block inactive and KCNQ1 inh inactive.
`Cc1ccc(Cc2nnc3n(-c4cccc(C)c4)nc(C(=O)c4ccccc4)n3c2=O)cc1` gave hERG protect inactive, KCNQ1 pot inactive, KCNK9 block inactive, KCNK3 block inactive, KCNQ1 inh inactive, KCNK9 block conf inactive, Kir2-1 spec inactive and KCNK9 uninduced inactive.
Cc1cc(C)c(NC(=O)c2cccc3c2C(=O)N(C2CCCCC2)C3)c(C)c1 was read as hERG protect inactive, KCNQ1 pot inactive, KCNK9 block -12, KCNK3 block inactive, KCNQ1 inh inactive, KCNK9 block conf inactive, Kir2-1 spec inactive and KCNK9 uninduced 52.0%.
CCOc1ccc2nc(NC(=O)Cn3[nH]c(=O)c4ccccc4c3=O)sc2c1 was read as hERG protect inactive, KCNQ1 pot inactive, KCNK9 block inactive, KCNK3 block inactive and KCNQ1 inh inactive.
Screening Cc1ccc(/C(=N\O)c2oc3c(C)c4oc(=O)cc(C)c4cc3c2C)cc1 returned hERG protect inactive, KCNQ1 pot inactive, KCNK9 block -9.3, KCNK3 block inactive, KCNQ1 inh 8, KCNK9 block conf 28%, Kir2-1 spec inactive and KCNK9 uninduced 44%.
`CC(C)C[C@H](NC(=O)OC(C)(C)C)C(=O)N/N=C/C1=Cc2ccccc2OC1C` (some centres not stated) gave hERG protect inactive, KCNQ1 pot inactive, KCNK9 block -11, KCNK3 block inactive, KCNQ1 inh inactive, KCNK9 block conf 68%, Kir2-1 spec inactive and KCNK9 uninduced 32%.
Screening CCN(CC)c1ccc(/C=N/N2CCN(Cc3cccc4ccccc34)CC2)c(O)c1 returned hERG protect inactive, KCNQ1 pot inactive, KCNK9 block inactive, KCNK3 block inactive, KCNQ1 inh inactive, KCNK9 block conf inactive, Kir2-1 spec inactive and KCNK9 uninduced inactive.
Cc1cc(C(=O)Nc2ncn(Cc3ccc(F)cc3)n2)ccc1[N+](=O)[O-] was read as hERG protect inactive, KCNQ1 pot inactive, KCNK9 block inactive, KCNK3 block inactive and KCNQ1 inh inactive.
For CC1CCC(C(C)C)C(OC(=O)C[n+]2cc(-c3ccc(Cl)cc3)n3c2CCC3)C1 (configuration not stated) the results were hERG protect inactive, KCNQ1 pot inactive, KCNK9 block -13, KCNK3 block inactive, KCNQ1 inh inactive, KCNK9 block conf 48%, Kir2-1 spec 44% and KCNK9 uninduced inactive.
Screening O=C(Nc1ccccc1-c1nnc(SCc2ccccc2Cl)o1)c1ccccc1 returned hERG protect inactive, KCNQ1 pot inactive, KCNK9 block inactive, KCNK3 block inactive, KCNQ1 inh inactive, KCNK9 block conf inactive, Kir2-1 spec inactive and KCNK9 uninduced inactive.
COc1ccc(CN2CCC(Oc3ccc(C(=O)N4CCCC4)cc3)CC2)c(F)c1 was read as hERG protect inactive, KCNQ1 pot inactive, KCNK9 block inactive, KCNK3 block inactive and KCNQ1 inh inactive.
COCCn1nnnc1C(c1cccs1)N1CCN(c2cccc(C(F)(F)F)c2)CC1 (configuration not stated) was read as hERG protect inactive, KCNQ1 pot inactive, KCNK9 block -14, KCNK3 block inactive, KCNQ1 inh inactive, KCNK9 block conf 59%, Kir2-1 spec inactive and KCNK9 uninduced 40%.
Screening COc1cc2c(cc1OC)C(c1cccc([N+](=O)[O-])c1)N(C(=O)CCC(=O)O)CC2 (configuration not stated) returned hERG protect inactive, KCNQ1 pot inactive, KCNK9 block inactive, KCNK3 block inactive and KCNQ1 inh inactive.
For CC(=O)c1c(C)[nH]c(C(=O)CN(C)CC(=O)Nc2ccccc2Cl)c1C the results were KCNK3 block inactive.
CC1Nc2ncnc(N3CCc4ccccc4C3)c2N(Cc2ccc(Br)cc2)C1=O (configuration not stated) was read as hERG protect inactive, KCNQ1 pot inactive, KCNK9 block -11.1, KCNK3 block inactive, KCNQ1 inh inactive, KCNK9 block conf 31.0%, Kir2-1 spec inactive and KCNK9 uninduced 30.5%.
For Cc1ccc(-c2nc(CS(=O)CC(=O)NCc3ccco3)c(C)o2)cc1 (configuration not stated) the results were hERG protect inactive, KCNQ1 pot inactive, KCNK9 block inactive, KCNK3 block inactive and KCNQ1 inh inactive.
C=C(C(=O)c1ccccc1)C(CC(=O)c1ccccc1)c1ccccc1 (configuration not stated) was read as hERG protect inactive, KCNQ1 pot inactive, KCNK9 block -13.1, KCNK3 block inactive, KCNQ1 inh inactive, KCNK9 block conf 45.0%, Kir2-1 spec inactive and KCNK9 uninduced 44.5%.
`COc1ccc(C)cc1NC(=O)C(OC(=O)c1cc(C)oc1C)c1ccccc1` (configuration not stated) gave hERG protect inactive, KCNQ1 pot inactive, KCNK9 block inactive, KCNK3 block inactive and KCNQ1 inh inactive.
c1ccc(N2CCN(Cc3nnnn3C3CCCCC3)CC2)cc1 was read as hERG protect inactive, KCNQ1 pot inactive, KCNK9 block inactive, KCNK3 block inactive and KCNQ1 inh inactive.
COC(=O)c1cc2c(ccn2-c2ccc(F)cc2)n1Cc1ccc(C#N)cc1 was read as hERG protect inactive, KCNQ1 pot inactive, KCNK9 block -9.5, KCNK3 block inactive, KCNQ1 inh inactive, KCNK9 block conf 38%, Kir2-1 spec inactive and KCNK9 uninduced 32%.
`CN(C)C(=O)CN1C(=O)NC2(CCc3ccccc32)C1=O` (configuration not stated) gave hERG protect inactive, KCNQ1 pot inactive, KCNK9 block inactive, KCNK3 block inactive and KCNQ1 inh inactive.
Screening CCOC(=O)C1=C(O)C(=O)N(C2CCCCC2)C1 returned hERG protect inactive, KCNQ1 pot inactive, KCNK9 block inactive, KCNK3 block inactive and KCNQ1 inh inactive.
O=C1CSC(c2ccccn2)N1c1ccc(C(F)(F)F)cc1 (configuration not stated) was read as hERG protect inactive, KCNQ1 pot inactive, KCNK9 block inactive, KCNK3 block inactive and KCNQ1 inh inactive.
